In ChEMBL document CHEMBL1143842, “Efficacy of tachyplesin III, colistin, and imipenem against a multiresistant Pseudomonas aeruginosa strain” (Antimicrob Agents Chemother, 2007):
Values after ≈ are worked out from the molar mass of the structure shown. Active and inactive are the calls of the source. The calls are words filed in the database; no cut-off is given here.

Key:
Pseudomonas aeruginosa [1] = experiment: Reduction of Pseudomonas aeruginosa clinical isolate infection induced IL6 levels in BALB/c mouse plasma after 24 hrs by ELISA; assay type: functional, organism-based
Summary of the method: (§1)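 Male BALB/c mice were infected i.v. with 2.0 × 10^7 CFU and treated i.v. immediately afterwards. Tail-vein plasma was sampled at 0, 6, 12, 24 and 48 h. IL-6 and TNF-α were measured by ELISA in duplicate, with sensitivity limits of 12 pg/ml and 0.05 ng/ml respectively.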

Pseudomonas aeruginosa [2] = experiment: Antimicrobial activity against Pseudomonas aeruginosa clinical isolates by broth microdilution method; assay type: functional
Summary of the method: (§2)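 CLSI broth microdilution in Mueller-Hinton broth with an inoculum of 5 × 10^5 CFU/ml, incubated 18 h at 37°C in air. Plates were shaken throughout when the peptide was tested. The MIC was the lowest concentration inhibiting visible growth. Run in triplicate.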

Pseudomonas aeruginosa [3] = experiment: Reduction of Pseudomonas aeruginosa clinical isolate infection induced endotoxin levels in BALB/c mouse plasma after 24 hrs by ELISA; assay type: functional, organism-based
Pseudomonas aeruginosa [4] = experiment: Reduction of Pseudomonas aeruginosa ATCC 27853 infection induced TNFalpha levels in BALB/c mouse plasma after 24 hrs by ELISA; assay type: functional, organism-based; summary of the method: as §1
Pseudomonas aeruginosa [5] = experiment: Effect on Pseudomonas aeruginosa clinical isolate induced sepsis in BALB/c mouse assessed as mortality at 1 mg/kg, iv for 72 hrs; assay type: functional
Summary of the method: (§3)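 Male BALB/c mice, 25–30 g, housed singly, anesthetized with ketamine 30 mg/kg im. Log-phase bacteria (grown in brain heart infusion broth, resuspended in saline) given iv via tail vein, 2.0 × 10^7 CFU. Drug at 1 or 20 mg/kg iv immediately post-challenge; saline controls. 20 mice/group; lethality over 72 h, compared by Fisher's exact test.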

Pseudomonas aeruginosa [6] = experiment: Reduction of Pseudomonas aeruginosa ATCC 27853 infection induced IL6 levels in BALB/c mouse plasma after 24 hrs by ELISA; assay type: functional, organism-based; summary of the method: as §1
Pseudomonas aeruginosa [7] = experiment: Reduction of Pseudomonas aeruginosa ATCC 27853 infection induced endotoxin levels in BALB/c mouse plasma after 24 hrs by ELISA; assay type: functional, organism-based
Pseudomonas aeruginosa [8] = experiment: Effect on Pseudomonas aeruginosa ATCC 27853 induced sepsis in BALB/c mouse assessed as mortality at 1 mg/kg, iv for 72 hrs; assay type: functional; summary of the method: as §3
Pseudomonas aeruginosa [9] = experiment: Antibacterial activity against Pseudomonas aeruginosa ATCC 27853 infected in BALB/c mouse blood at 1 mg/kg, iv after 24 hrs; assay type: functional
Summary of the method: (§4)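 Male BALB/c mice (25–30 g) were anesthetized with ketamine 30 mg/kg i.m. They were challenged via the tail vein with 2.0 × 10^7 CFU log-phase bacteria in saline. Drug or saline was given i.v. immediately after challenge, 20 mice per group. Tail-vein blood was taken at 24 h, serially diluted and plated on blood agar for 48 h at 35°C, and CFU were counted. Detection limit was 10 CFU/ml.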

Pseudomonas aeruginosa [10] = experiment: Antimicrobial activity against Pseudomonas aeruginosa ATCC 27853 by broth microdilution method; assay type: functional; summary of the method: as §2
Pseudomonas aeruginosa [11] = experiment: Reduction of Pseudomonas aeruginosa clinical isolate infection induced TNFalpha levels in BALB/c mouse plasma after 24 hrs by ELISA; assay type: functional, organism-based; summary of the method: as §1
Pseudomonas aeruginosa [12] = experiment: Antibacterial activity against Pseudomonas aeruginosa clinical isolates infected in BALB/c mouse blood at 1 mg/kg, iv after 24 hrs; assay type: functional; summary of the method: as §4
Pseudomonas aeruginosa [13] = experiment: Effect on Pseudomonas aeruginosa ATCC 27853 induced sepsis in BALB/c mouse assessed as mortality at 20 mg/kg, iv for 72 hrs; assay type: functional; summary of the method: as §3
Pseudomonas aeruginosa [14] = experiment: Antibacterial activity against Pseudomonas aeruginosa ATCC 27853 infected in BALB/c mouse blood at 20 mg/kg, iv after 24 hrs; assay type: functional; summary of the method: as §4
Pseudomonas aeruginosa [15] = experiment: Effect on Pseudomonas aeruginosa clinical isolate induced sepsis in BALB/c mouse assessed as mortality at 20 mg/kg, iv for 72 hrs; assay type: functional; summary of the method: as §3
Pseudomonas aeruginosa [16] = experiment: Antibacterial activity against Pseudomonas aeruginosa clinical isolates infected in BALB/c mouse blood at 20 mg/kg, iv after 24 hrs; assay type: functional; summary of the method: as §4

| Molecule | Activity (Pseudomonas aeruginosa [1]) | MIC (Pseudomonas aeruginosa [2]) | Activity (Pseudomonas aeruginosa [3]) | Activity (Pseudomonas aeruginosa [4]) | Activity (Pseudomonas aeruginosa [5]) | Activity (Pseudomonas aeruginosa [6]) | Activity (Pseudomonas aeruginosa [7]) | Activity (Pseudomonas aeruginosa [8]) | CFU (Pseudomonas aeruginosa [9]) | MIC (Pseudomonas aeruginosa [10]) | Activity (Pseudomonas aeruginosa [11]) | CFU (Pseudomonas aeruginosa [12]) | Activity (Pseudomonas aeruginosa [13]) | CFU (Pseudomonas aeruginosa [14]) | Activity (Pseudomonas aeruginosa [15]) | CFU (Pseudomonas aeruginosa [16]) |
| --- | --- | --- | --- | --- | --- | --- | --- | --- | --- | --- | --- | --- | --- | --- | --- | --- |
| COLISTIN | Active | 8 µg/mL | Active | Active | 30% | Active | Active | 40% | 6 10^4/ml | 4 µg/mL | Active | 1.4 10^4/ml | – | – | – | – |
| CC[C@H](C)[C@H](NC(=O)CNC(=O)[C@H](CCCNC(=N)N)NC(=O)[C@H](Cc1ccc(O)cc1)NC(=O)[C@H](CS)NC(=O)[C@@H](NC(=O)[C@H](CCCNC(=N)N)NC(=O)[C@H](Cc1ccccc1)NC(=O)[C@H](CS)NC(=O)[C@H](Cc1c[nH]c2ccccc12)NC(=O)[C@@H](N)CCCCN)C(C)C)C(=O)N[C@@H](CS)C(=O)N[C@@H](Cc1ccc(O)cc1)C(=O)N[C@@H](CCCNC(=N)N)C(=O)N[C@@H](CCCCN)C(=O)N[C@@H](CS)C(=O)NC(CCCNC(=N)N)C(N)=O (single isomer, unassigned) [TACHYPLESIN III] | Active | – | Active | Active | – | Active | Active | – | – | – | Active | – | – | – | – | – |
| C[C@@H](O)[C@H]1C(=O)N2C(C(=O)O)=C(SCCNC=N)C[C@H]12 [IMIPENEM ANHYDROUS] | – | 32 µg/mL (≈ 107 µM) | – | – | – | – | – | – | – | 0.5 µg/mL (≈ 1.67 µM) | – | – | 30% | 2.8 10^3/ml | 80% | 8.7 10^6/ml |
